{"source": "ChEMBL document CHEMBL1133103", "about": "“Design, synthesis, and structure-activity relationships of novel non-imidazole histamine H(3) receptor antagonists” (J Med Chem, 2000)", "key": {"Histamine H3 receptor [1]": {"molecular_target": "T1, Histamine H3 receptor (Cavia porcellus, UniProt Q9JI35)", "T1 sequence (Q9JI35 whole entry)": "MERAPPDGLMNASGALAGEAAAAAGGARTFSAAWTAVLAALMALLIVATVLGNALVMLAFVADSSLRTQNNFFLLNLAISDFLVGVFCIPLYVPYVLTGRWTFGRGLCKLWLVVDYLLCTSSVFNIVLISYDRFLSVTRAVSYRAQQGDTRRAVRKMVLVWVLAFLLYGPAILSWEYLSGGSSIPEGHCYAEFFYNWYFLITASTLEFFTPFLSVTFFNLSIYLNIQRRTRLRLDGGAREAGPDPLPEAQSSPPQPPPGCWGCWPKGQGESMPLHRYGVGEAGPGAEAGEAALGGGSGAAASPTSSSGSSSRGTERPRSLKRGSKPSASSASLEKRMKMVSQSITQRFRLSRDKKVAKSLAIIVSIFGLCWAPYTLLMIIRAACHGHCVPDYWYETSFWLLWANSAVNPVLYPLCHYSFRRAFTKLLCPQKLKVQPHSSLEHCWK", "assay": "In vitro binding affinity for histamine H3 receptor was determined in guinea-pig cerebral cortex using [3H](R)-alpha-methylhistamine", "format": "tissue-based"}, "[2]": {"molecular_target": "Histamine H3 receptor (Cavia porcellus) (UniProt Q9JI35)", "sequence (Q9JI35 whole entry)": "as above", "assay": "Tested in vitro against histamine H3 receptor mediated inhibition of cholinergic neurogenic contractions in isolated guinea pig ileum", "format": "functional, tissue-based", "in_short": "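Electrically stimulated guinea-pig ileum, where H3 receptors mediate inhibition of cholinergic neurogenic contractions. Agonist was (R)-α-methylhistamine. pKB ± SEM was estimated from single shifts of the agonist concentration-effect curve in at least four separate tissues, for compounds acting as surmountable antagonists. Compounds were given as dihydrochloride salts.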"}, "Histamine H3 receptor [3]": {"molecular_target": "T1, Histamine H3 receptor", "assay": "In vitro binding affinity towards histamine H3 receptor was determined in guinea-pig cerebral cortex using [3H](R)-alpha-methylhistamine"}}}
{"smiles": "N=C(NCCCN1CCCC1)NCc1ccccc1", "values": [{"measurement": "Ki", "setting": "Histamine H3 receptor [1]", "result": 20, "unit": "nM"}, {"measurement": "pKB", "setting": "[2]", "result": 6.2}]}
{"smiles": "N=C(N)N(CCCCCCCCN1CCCC1)Cc1ccc(Cl)cc1", "values": [{"measurement": "Ki", "setting": "Histamine H3 receptor [1]", "result": 4.68, "unit": "nM"}, {"measurement": "pKB", "setting": "[2]", "result": 8.09}]}
{"smiles": "O=[N+]([O-])c1ccc(OCCCCCN2CCCC2)cc1", "values": [{"measurement": "Ki", "setting": "Histamine H3 receptor [3]", "result": 39, "unit": "nM"}]}
{"smiles": "N=C(NCCCCCN1CCCC1)NCCc1ccc(Cl)cc1", "values": [{"measurement": "Ki", "setting": "Histamine H3 receptor [1]", "result": 7.59, "unit": "nM"}, {"measurement": "pKB", "setting": "[2]", "result": 7.06}]}
{"smiles": "N=C(N)N(CCCCCCN1CCCC1)Cc1ccc(Cl)cc1", "values": [{"measurement": "Ki", "setting": "Histamine H3 receptor [1]", "result": 4.17, "unit": "nM"}, {"measurement": "pKB", "setting": "[2]", "result": 8.39}]}
{"smiles": "N=C(NCCCCCN1CCCC1)NCC12CC3CC(CC(C3)C1)C2", "values": [{"measurement": "Ki", "setting": "Histamine H3 receptor [1]", "result": 3.55, "unit": "nM"}, {"measurement": "pKB", "setting": "[2]", "result": 7.9}]}
{"smiles": "O=S(=O)(NCCCN1CCCC1)c1ccc2ccccc2c1", "values": [{"measurement": "Ki", "setting": "Histamine H3 receptor [1]", "result": 324, "unit": "nM"}, {"measurement": "pKB", "setting": "[2]", "result": 5.96}]}
{"smiles": "N=C(NCCCN1CCCC1)NCc1ccc(Br)cc1", "values": [{"measurement": "Ki", "setting": "Histamine H3 receptor [1]", "result": 4.68, "unit": "nM"}, {"measurement": "pKB", "setting": "[2]", "result": 6.45}]}
{"smiles": "N=C(N)N(CCCCCN1CCCC1)Cc1ccc(Cl)cc1", "values": [{"measurement": "Ki", "setting": "Histamine H3 receptor [1]", "result": 1.07, "unit": "nM"}, {"measurement": "pKB", "setting": "[2]", "result": 7.91}]}
{"smiles": "O=[N+]([O-])c1ccc(OCCCN2CCC(Nc3nc4ccccc4s3)CC2)cc1", "values": [{"measurement": "Ki", "setting": "Histamine H3 receptor [1]", "result": 6.31, "unit": "nM"}]}
{"smiles": "N=C(NCCCCCN1CCCC1)NCC1CCCCC1", "values": [{"measurement": "Ki", "setting": "Histamine H3 receptor [1]", "result": 1.41, "unit": "nM"}, {"measurement": "pKB", "setting": "[2]", "result": 7.52}]}
{"smiles": "N=C(NCCCN1CCCC1)NCc1ccc(C(F)(F)F)cc1", "values": [{"measurement": "Ki", "setting": "Histamine H3 receptor [1]", "result": 100, "unit": "nM"}, {"measurement": "pKB", "setting": "[2]", "result": 6.1}]}
{"smiles": "N=C(NCCCCN1CCCC1)NCCc1ccc(Cl)cc1", "values": [{"measurement": "Ki", "setting": "Histamine H3 receptor [1]", "result": 6.76, "unit": "nM"}, {"measurement": "pKB", "setting": "[2]", "result": 6.24}]}
{"smiles": "O=S(=O)(NCCCN1CCCC1)NCc1ccc(Cl)cc1", "values": [{"measurement": "Ki", "setting": "Histamine H3 receptor [1]", "result": 229, "unit": "nM"}, {"measurement": "pKB", "setting": "[2]", "result": 6.21}]}
{"smiles": "N=C(NCCCCCN1CCCCCC1)NCC12CC3CC(CC(C3)C1)C2", "values": [{"measurement": "Ki", "setting": "Histamine H3 receptor [1]", "result": 7.94, "unit": "nM"}, {"measurement": "pKB", "setting": "[2]", "result": 7.84}]}
{"smiles": "N=C(NCCCN1CCCC1)NCCc1ccc(Cl)cc1", "values": [{"measurement": "Ki", "setting": "Histamine H3 receptor [1]", "result": 0.933, "unit": "nM"}, {"measurement": "pKB", "setting": "[2]", "result": 6.68}]}
{"smiles": "O=S(=O)(Cc1ccc(Cl)cc1)NCCCN1CCCC1", "values": [{"measurement": "Ki", "setting": "Histamine H3 receptor [1]", "result": 537, "unit": "nM"}, {"measurement": "pKB", "setting": "[2]", "result": 6.24}]}
{"smiles": "N=C(NCCCN1CCCC1)NCc1ccccc1Br", "values": [{"measurement": "Ki", "setting": "Histamine H3 receptor [1]", "result": 42.7, "unit": "nM"}, {"measurement": "pKB", "setting": "[2]", "result": 6.27}]}
{"smiles": "N=C(NCCCCN1CCCC1)NCc1ccc(Cl)cc1", "values": [{"measurement": "Ki", "setting": "Histamine H3 receptor [1]", "result": 5.13, "unit": "nM"}, {"measurement": "pKB", "setting": "[2]", "result": 7.32}]}
{"smiles": "N=C(NCCCN1CCCC1)NCc1ccc(Cl)cc1", "values": [{"measurement": "Ki", "setting": "Histamine H3 receptor [1]", "result": 56.2, "unit": "nM"}, {"measurement": "pKB", "setting": "[2]", "result": 6.42}]}
{"smiles": "COc1ccc(C/N=C(\\N)NCCCN2CCCC2)cc1", "values": [{"measurement": "Ki", "setting": "Histamine H3 receptor [1]", "result": 83.2, "unit": "nM"}, {"measurement": "pKB", "setting": "[2]", "result": 6.08}]}
{"smiles": "N=C(NCCCN1CCCC1)NCc1cccc(Br)c1", "values": [{"measurement": "Ki", "setting": "Histamine H3 receptor [1]", "result": 25.7, "unit": "nM"}, {"measurement": "pKB", "setting": "[2]", "result": 6.46}]}
{"smiles": "N=C(N)N(CCCCN1CCCC1)Cc1ccc(Cl)cc1", "values": [{"measurement": "Ki", "setting": "Histamine H3 receptor [1]", "result": 7.94, "unit": "nM"}, {"measurement": "pKB", "setting": "[2]", "result": 7.34}]}
{"smiles": "N=C(NCCCN1CCCC1)Nc1ccc(Cl)cc1", "values": [{"measurement": "Ki", "setting": "Histamine H3 receptor [1]", "result": 53.7, "unit": "nM"}, {"measurement": "pKB", "setting": "[2]", "result": 6.03}]}
{"smiles": "N=C(NCCCN1CCCC1)NCc1ccc(I)cc1", "values": [{"measurement": "Ki", "setting": "Histamine H3 receptor [1]", "result": 53.7, "unit": "nM"}, {"measurement": "pKB", "setting": "[2]", "result": 6.43}]}
{"smiles": "N=C(NCCCCCN1CCCC1)NCC1CCCCCC1", "values": [{"measurement": "Ki", "setting": "Histamine H3 receptor [1]", "result": 3.55, "unit": "nM"}, {"measurement": "pKB", "setting": "[2]", "result": 7.67}]}
{"smiles": "N=C(NCCCCCN1CCCCCCC1)NCC12CC3CC(CC(C3)C1)C2", "values": [{"measurement": "Ki", "setting": "Histamine H3 receptor [1]", "result": 30.2, "unit": "nM"}, {"measurement": "pKB", "setting": "[2]", "result": 7.37}]}
{"smiles": "CN(C)CCCNS(=O)(=O)c1ccc2ccccc2c1", "values": [{"measurement": "Ki", "setting": "Histamine H3 receptor [1]", "result": 1000, "unit": "nM"}, {"measurement": "pKB", "setting": "[2]", "result": 5.52}]}
{"smiles": "N=C(NCCCCCN1CCCCC1)NCC12CC3CC(CC(C3)C1)C2", "values": [{"measurement": "Ki", "setting": "Histamine H3 receptor [1]", "result": 10.7, "unit": "nM"}, {"measurement": "pKB", "setting": "[2]", "result": 8.14}]}
{"smiles": "N=C(NCCCCCN1CCCC1)NCc1ccc(Cl)cc1", "values": [{"measurement": "Ki", "setting": "Histamine H3 receptor [1]", "result": 5.37, "unit": "nM"}, {"measurement": "pKB", "setting": "[2]", "result": 7.3}]}
{"smiles": "N=C(N)N(CCCCCCCN1CCCC1)Cc1ccc(Cl)cc1", "values": [{"measurement": "Ki", "setting": "Histamine H3 receptor [1]", "result": 2, "unit": "nM"}, {"measurement": "pKB", "setting": "[2]", "result": 8.38}]}
{"smiles": "CN(C)CCCSC(=N)N", "values": [{"measurement": "Ki", "setting": "Histamine H3 receptor [1]", "result": 47.9, "unit": "nM"}, {"measurement": "pKB", "setting": "[2]", "result": 5.93}]}
{"smiles": "S=C(NCCCN1CCCC1)NCc1ccc(Cl)cc1", "values": [{"measurement": "Ki", "setting": "Histamine H3 receptor [1]", "result": 407, "unit": "nM"}, {"measurement": "pKB", "setting": "[2]", "result": 5.66}]}
